Values after ≈ are worked out from the molar mass of the structure shown.
Tested on: not listed separately
Experiment: Cytotoxicity against human BCA1 cells after 3 days by SRB assay
Format: functional
Conditions: BCA1, 72 h, read-out: ED50 (the source's name)

Point of comparison: `COc1ccc2c(c1)C[C@@H]1c3c(cc4c(c3-2)OCO4)CCN1C`, EC50 2.9 µg/mL (≈ 9.37 µM). Against it:
- COc1c(O[C@@H]2O[C@H](CO)[C@@H](O)[C@H](O)[C@H]2O)cc2c3c1-c1ccccc1C[C@H]3NCC2 — higher, > 20 µg/mL
- COc1cc2c(cc1O)-c1c3c(cc4c1[C@@H](C2)N(C)CC4)OCO3 — within 1.5-fold, 2.5 µg/mL (≈ 7.68 µM)

Tested on: HT-1080
Experiment: Cytotoxicity against human HT1080 cells after 3 days by SRB assay
Format: functional
Conditions: HT-1080, 72 h, read-out: ED50 (the source's name)

Point of comparison: `COc1ccc2c(c1)C[C@@H]1c3c(cc4c(c3-2)OCO4)CCN1C`, EC50 1.8 µg/mL (≈ 5.82 µM). Against it:
- COc1c(O[C@@H]2O[C@H](CO)[C@@H](O)[C@H](O)[C@H]2O)cc2c3c1-c1ccccc1C[C@H]3NCC2 — higher, > 20 µg/mL
- COc1cc2c(cc1O)-c1c3c(cc4c1[C@@H](C2)N(C)CC4)OCO3 — 1.6-fold higher, 2.9 µg/mL (≈ 8.91 µM)

Tested on: not listed separately
Experiment: Cytotoxicity against human LUC1 cells after 3 days by SRB assay
Format: functional
Conditions: LUC1, 72 h, read-out: ED50 (the source's name)

Point of comparison: `COc1ccc2c(c1)C[C@@H]1c3c(cc4c(c3-2)OCO4)CCN1C`, EC50 12.2 µg/mL (≈ 39.4 µM). Against it:
- COc1c(O[C@@H]2O[C@H](CO)[C@@H](O)[C@H](O)[C@H]2O)cc2c3c1-c1ccccc1C[C@H]3NCC2 — higher, > 20 µg/mL
- COc1cc2c(cc1O)-c1c3c(cc4c1[C@@H](C2)N(C)CC4)OCO3 — 3.9-fold lower, 3.1 µg/mL (≈ 9.53 µM)

Tested on: SK-MEL-2
Experiment: Cytotoxicity against human SK-MEL-2 cells after 3 days by SRB assay
Format: functional
Conditions: SK-MEL-2, 72 h, read-out: ED50 (the source's name)

Point of comparison: `COc1cc2c(cc1O)-c1c3c(cc4c1[C@@H](C2)N(C)CC4)OCO3`, EC50 18.8 µg/mL (≈ 57.8 µM). Against it:
- COc1ccc2c(c1)C[C@@H]1c3c(cc4c(c3-2)OCO4)CCN1C — higher, > 20 µg/mL
- COc1c(O[C@@H]2O[C@H](CO)[C@@H](O)[C@H](O)[C@H]2O)cc2c3c1-c1ccccc1C[C@H]3NCC2 — higher, > 20 µg/mL

Tested on: not listed separately
Experiment: Cytotoxicity against human Col1 cells after 3 days by SRB assay
Format: functional
Conditions: Col1, 72 h, read-out: ED50 (the source's name)

Point of comparison: `COc1cc2c(cc1O)-c1c3c(cc4c1[C@@H](C2)N(C)CC4)OCO3`, EC50 4.1 µg/mL (≈ 12.6 µM). Against it:
- COc1ccc2c(c1)C[C@@H]1c3c(cc4c(c3-2)OCO4)CCN1C — within 1.5-fold, 3.2 µg/mL (≈ 10.3 µM)
- COc1c(O[C@@H]2O[C@H](CO)[C@@H](O)[C@H](O)[C@H]2O)cc2c3c1-c1ccccc1C[C@H]3NCC2 — higher, > 20 µg/mL

Tested on: not listed separately
Experiment: Cytotoxicity against human KB cells after 3 days by SRB assay
Format: cell-based
Conditions: read-out: ED50

Point of comparison: `COc1ccc2c(c1)C[C@@H]1c3c(cc4c(c3-2)OCO4)CCN1C`, CC50 at 72 h 2.5 µg/mL (≈ 8.08 µM). Against it:
- COc1c(O[C@@H]2O[C@H](CO)[C@@H](O)[C@H](O)[C@H]2O)cc2c3c1-c1ccccc1C[C@H]3NCC2 — higher, > 20 µg/mL
- COc1cc2c(cc1O)-c1c3c(cc4c1[C@@H](C2)N(C)CC4)OCO3 — within 1.5-fold, 1.8 µg/mL (≈ 5.53 µM)

Tested on: not listed separately
Experiment: Cytotoxicity against vinblastine-resistant human KBV1 cells after 3 days by SRB assay
Format: functional
Conditions: KB-V1, 72 h, read-out: ED50 (the source's name)

Point of comparison: `COc1ccc2c(c1)C[C@@H]1c3c(cc4c(c3-2)OCO4)CCN1C`, EC50 1.2 µg/mL (≈ 3.88 µM). Against it:
- COc1c(O[C@@H]2O[C@H](CO)[C@@H](O)[C@H](O)[C@H]2O)cc2c3c1-c1ccccc1C[C@H]3NCC2 — higher, > 20 µg/mL
- COc1cc2c(cc1O)-c1c3c(cc4c1[C@@H](C2)N(C)CC4)OCO3 — the same, 1.2 µg/mL (≈ 3.69 µM)

Tested on: P388
Experiment: Cytotoxicity against mouse P388 cells after 3 days by SRB assay
Format: functional
Conditions: P388, 72 h, read-out: ED50 (the source's name)

Point of comparison: `COc1cc2c(cc1O)-c1c3c(cc4c1[C@@H](C2)N(C)CC4)OCO3`, EC50 0.4 µg/mL (≈ 1.23 µM). Against it:
- COc1ccc2c(c1)C[C@@H]1c3c(cc4c(c3-2)OCO4)CCN1C — higher, > 5 µg/mL
- COc1c(O[C@@H]2O[C@H](CO)[C@@H](O)[C@H](O)[C@H]2O)cc2c3c1-c1ccccc1C[C@H]3NCC2 — higher, > 20 µg/mL

Tested on: A-431
Experiment: Cytotoxicity against human A431 cells after 3 days by SRB assay
Format: functional
Conditions: A-431, 72 h, read-out: ED50 (the source's name)

Point of comparison: `COc1cc2c(cc1O)-c1c3c(cc4c1[C@@H](C2)N(C)CC4)OCO3`, EC50 12.6 µg/mL (≈ 38.7 µM). Against it:
- COc1ccc2c(c1)C[C@@H]1c3c(cc4c(c3-2)OCO4)CCN1C — 9.7-fold lower, 1.3 µg/mL (≈ 4.2 µM)
- COc1c(O[C@@H]2O[C@H](CO)[C@@H](O)[C@H](O)[C@H]2O)cc2c3c1-c1ccccc1C[C@H]3NCC2 — higher, > 20 µg/mL

Tested on: LNCaP
Experiment: Cytotoxicity against human LNCAP cells after 3 days by SRB assay
Format: functional
Conditions: 72 h, read-out: ED50 (the source's name)

Point of comparison: `COc1ccc2c(c1)C[C@@H]1c3c(cc4c(c3-2)OCO4)CCN1C`, EC50 2.9 µg/mL (≈ 9.37 µM). Against it:
- COc1c(O[C@@H]2O[C@H](CO)[C@@H](O)[C@H](O)[C@H]2O)cc2c3c1-c1ccccc1C[C@H]3NCC2 — higher, > 20 µg/mL
- COc1cc2c(cc1O)-c1c3c(cc4c1[C@@H](C2)N(C)CC4)OCO3 — 1.5-fold lower, 1.9 µg/mL (≈ 5.84 µM)

Tested on: ZR-75-1
Experiment: Cytotoxicity against human ZR-75-1 cells after 3 days by SRB assay
Format: functional
Conditions: ZR-75-1, 72 h, read-out: ED50 (the source's name)

Point of comparison: `COc1ccc2c(c1)C[C@@H]1c3c(cc4c(c3-2)OCO4)CCN1C`, EC50 2.6 µg/mL (≈ 8.4 µM). Against it:
- COc1c(O[C@@H]2O[C@H](CO)[C@@H](O)[C@H](O)[C@H]2O)cc2c3c1-c1ccccc1C[C@H]3NCC2 — higher, > 20 µg/mL
- COc1cc2c(cc1O)-c1c3c(cc4c1[C@@H](C2)N(C)CC4)OCO3 — within 1.5-fold, 2.1 µg/mL (≈ 6.45 µM)

Tested on: not listed separately
Experiment: Cytotoxicity against human U373 cells after 3 days by SRB assay
Format: functional, U-373MG ATCC
Conditions: U373 MG, 72 h, read-out: ED50 (the source's name)

Point of comparison: `COc1cc2c(cc1O)-c1c3c(cc4c1[C@@H](C2)N(C)CC4)OCO3`, EC50 1.7 µg/mL (≈ 5.22 µM). Against it:
- COc1ccc2c(c1)C[C@@H]1c3c(cc4c(c3-2)OCO4)CCN1C — within 1.5-fold, 1.3 µg/mL (≈ 4.2 µM)
- COc1c(O[C@@H]2O[C@H](CO)[C@@H](O)[C@H](O)[C@H]2O)cc2c3c1-c1ccccc1C[C@H]3NCC2 — higher, > 20 µg/mL

Tested on: Plasmodium falciparum
Experiment: Antimalarial activity after 24 hrs against chloroquine-sensitive Plasmodium falciparum D6 infected type A+ human erythrocytes by [3H]hypoxanthine uptake
Format: functional
Conditions: read-out: ED50 (the source's name)

Point of comparison: `COc1ccc2c(c1)C[C@@H]1c3c(cc4c(c3-2)OCO4)CCN1C`, EC50 2.56 µg/mL (≈ 8.28 µM). Against it:
- COc1c(O[C@@H]2O[C@H](CO)[C@@H](O)[C@H](O)[C@H]2O)cc2c3c1-c1ccccc1C[C@H]3NCC2 — higher, > 10 µg/mL
- COc1cc2c(cc1O)-c1c3c(cc4c1[C@@H](C2)N(C)CC4)OCO3 — within 1.5-fold, 2.01 µg/mL (≈ 6.18 µM)

Tested on: Plasmodium falciparum
Experiment: Antimalarial activity after 24 hrs against chloroquine-resistant Plasmodium falciparum W2 infected type A+ human erythrocytes by [3H]hypoxanthine uptake
Format: functional
Conditions: read-out: ED50 (the source's name)

Point of comparison: `COc1cc2c(cc1O)-c1c3c(cc4c1[C@@H](C2)N(C)CC4)OCO3`, EC50 2.88 µg/mL (≈ 8.85 µM). Against it:
- COc1ccc2c(c1)C[C@@H]1c3c(cc4c(c3-2)OCO4)CCN1C — 1.8-fold lower, 1.61 µg/mL (≈ 5.2 µM)
- COc1c(O[C@@H]2O[C@H](CO)[C@@H](O)[C@H](O)[C@H]2O)cc2c3c1-c1ccccc1C[C@H]3NCC2 — higher, > 10 µg/mL

Tested on: not listed separately
Experiment: Selectivity index, ED50 for human KB cells to ED50 for chloroquine-sensitive Plasmodium falciparum D6
Format: toxicity, cell-based
Conditions: read-out: Ratio ED50
In short: (§1)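 Selectivity index is the ED50 in KB cells divided by the ED50 against the P. falciparum strain (D-6, chloroquine-sensitive; W-2, chloroquine-resistant). Parasite ED50s are expressed in ng/ml and KB ED50s in µg/ml.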

Point of comparison: `COc1cc2c(cc1O)-c1c3c(cc4c1[C@@H](C2)N(C)CC4)OCO3`, selectivity ratio 1. Against it:
- COc1ccc2c(c1)C[C@@H]1c3c(cc4c(c3-2)OCO4)CCN1C — higher, > 1

Tested on: not listed separately
Experiment: Selectivity index, ED50 for human KB cells to ED50 for chloroquine-resistant Plasmodium falciparum W2
Format: toxicity, cell-based
Conditions: read-out: Ratio ED50
In short: as §1

Point of comparison: `COc1cc2c(cc1O)-c1c3c(cc4c1[C@@H](C2)N(C)CC4)OCO3`, selectivity ratio 1. Against it:
- COc1ccc2c(c1)C[C@@H]1c3c(cc4c(c3-2)OCO4)CCN1C — the same, 1

Source: ChEMBL document CHEMBL1147366, “Cytotoxic and antimalarial alkaloids from the tubers of Stephania pierrei” (J Nat Prod, 1993)
